Experimental findings from PubChem BioAssay AID602226 (The Scripps Research Institute Molecular Screening Center, 2012) are described below.

The source made the active and inactive calls.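 The calls were made as follows: active = average inhibition of labeled dioxin binding to the receptor of at least 10% at 10 µM; inactive = the rest.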

In the test the test system is Aryl hydrocarbon receptor (Cavia porcellus). Description: competitors of radiolabeled TCDD at AHR – cell lysate, guinea pig liver cytosol, radiometric, counter-screen for AHR activator project, late-stage follow-up (AID 602226). Particulars: [3H]TCDD HAP binding; for inhibition: at 10 µM, stronger effect = higher value. Summed up: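 Test system – guinea pig hepatic cytosol, AHR source · Quantity – cytosol at 2 mg protein per mL · Probe or stimulus – [3H]TCDD radioligand at 2 nM final · Incubation – 1 h binding incubation, room temperature · Signal – Hydroxyapatite capture, Tween-buffer washes, then scintillation counting · Measure – % reduction of specific radioligand binding · Repeats – three replicates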
For orientation: A counterscreen serves to expose hits that act by an unwanted route or on another target.

[1] abbreviates: measured here: IC50 range lower bound.
The mark [2] stands for this setting: measured here: IC50 range upper bound.

By inhibition is commonly meant the relative decrease from the control value, in per cent. As a reminder, the IC50 is the midpoint of a concentration-inhibition curve. In the case of `CCOC(=O)Cc1cc(-c2ccc(O)cc2)nc2ccc3ccccc3c12`, the inhibition was 39%. In addition, the 50% inhibitory concentration (IC50) under setting [1] stood at 1000 nM.
Consider `Cc1csc(SCC(=O)Nc2ccc(Cl)cn2)n1`, for which the inhibition is 9.5% (inactive).
Consider `COc1ccc(NC(=O)c2cccc3c(Br)cccc23)cc1`, for which the inhibition is 65%. The compound further came in with a concentration for half-maximal inhibition (IC50) under setting [1] of 100 nM. Under setting [2], this compound gave an IC50 of 1000 nM.
On to `COc1ccccc1NC(=O)c1ccc(C(=O)Nc2ccccc2OC)nc1`, for which the inhibition was 32%.
For `Cc1ccc(-c2cc(-c3cccs3)[nH]n2)c(O)c1`, the inhibition was 99%. Under setting [2], this compound returned an IC50 of 100 nM.
For `Cc1nc(N)nc(Nc2ccc(Cl)cc2)c1Br`, the inhibition is 79%. Also, the IC50 under setting [1] was 100 nM. This compound also displayed a half-inhibitory concentration (IC50) under setting [2] of 1000 nM.
